Data taken from publication PMC4834512 (Innate Immunity, 2016).
“And” between values parts separate entries of the source, which are not always exact repeats. Identical values can stand only once.

Key:
LPS from E. coli = assay: LPS inactivation by PMB in plasma, LAL test; format: biochemical, Escherichia coli; conditions: 5 ng/ml LPS from E. coli, fresh human heparinized plasma, 60 min 37℃
Method in brief: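 Fresh human heparinized plasma spiked with E. coli LPS (5 or 0.5 ng/ml) was incubated with test compound at 0, 10, 100, 250, 500 and 1000 ng/ml for 60 min at 37℃ in pyrogen-free glass vials. Endotoxin activity was read by kinetic chromogenic LAL test. ENC50 is the concentration reducing activity by 50% relative to LPS-spiked plasma without test compound.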

plasma proteins [1] = format: in vitro ADME, human
Method in brief: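 Fresh citrate-anticoagulated plasma from three donors was spiked with 1 µg/ml test compound. Aliquots were centrifuged (10,000 g, 20 min) through ultrafiltration membranes of 10, 30, 50 or 100 kDa MMCO, and filtrates were stored at −20℃. Drug in filtrates was measured by competitive ELISA (detection limit 1 ng/ml; samples diluted into 0–100 ng/ml range). Total protein was measured by automated analyser. The same filtration was run in 0.9% NaCl to check binding to the filter.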

plasma proteins [2] = conditions: assumed value from the literature; cited from earlier work

Substance: Polymyxin B [PMB]
- ENC50 (endotoxin neutralizing concentration) (LPS from E. coli): 381 ng/mL and < 400 ng/mL
- PMB % of + control in filtrate (plasma proteins [1]; 100 kDa MMCO, citrate plasma, 1 µg/ml PMB, ultrafiltration 10,000 g 20 min, ELISA, mean ± SD n = 3): 25 ± 13%
- PMB-content of filtrates compared with a PMB-solution without plasma (plasma proteins [1]; membranes with smaller pores than 100 kDa MMCO (10, 30, 50 kDa)): < 10%
- Plasma protein binding of PMB (plasma proteins [2]): up to 90%
